Legend:
[1] = biological target: Angiotensin-converting enzyme (Homo sapiens) (UniProt P12821); assay: Partition ratio expressed as ratio of catalytic constant to that of inactivation constant for angiotensin converting enzyme (ACE)
[2] = biological target: Neprilysin (Homo sapiens) (UniProt P08473); assay: Inactivation constant for Neutral endopeptidase (NEP)
Procedure, shortened: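 Recombinant human NEP from CHO cells (>99% pure), 0.5 μM in 50 mM HEPES pH 7.4 with 10% p-dioxane, incubated at 25 °C with inactivator at 0.5–7.5 μM final. Aliquots diluted 1:100 into DAGNPG assay solution (50 mM Tris pH 7.4, 37 °C), fluorescence read at ex 342/em 562 nm. Pseudo-first-order kobs plotted double-reciprocally against inactivator concentration to give kinact and Km.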

[3] = Partition ratio expressed as ratio of catalytic constant to that of inactivation constant for (NEP)
Procedure, shortened: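 Partition ratio was found by titration. NEP at 0.5 μM in 50 mM HEPES pH 7.4 was mixed with inactivator at inactivator/NEP molar ratios from 1 up to 2600 or 6000, then stirred gently at 4 °C for 16 h. Aliquots were diluted 1:100 into DAGNPG assay solution and residual activity was measured fluorometrically. Controls lacked inactivator.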

[4] = biological target: T1, Angiotensin-converting enzyme (Rattus norvegicus) (UniProt P47820); assay: Inactivation constant for angiotensin converting enzyme (ACE)
T1 sequence (whole entry): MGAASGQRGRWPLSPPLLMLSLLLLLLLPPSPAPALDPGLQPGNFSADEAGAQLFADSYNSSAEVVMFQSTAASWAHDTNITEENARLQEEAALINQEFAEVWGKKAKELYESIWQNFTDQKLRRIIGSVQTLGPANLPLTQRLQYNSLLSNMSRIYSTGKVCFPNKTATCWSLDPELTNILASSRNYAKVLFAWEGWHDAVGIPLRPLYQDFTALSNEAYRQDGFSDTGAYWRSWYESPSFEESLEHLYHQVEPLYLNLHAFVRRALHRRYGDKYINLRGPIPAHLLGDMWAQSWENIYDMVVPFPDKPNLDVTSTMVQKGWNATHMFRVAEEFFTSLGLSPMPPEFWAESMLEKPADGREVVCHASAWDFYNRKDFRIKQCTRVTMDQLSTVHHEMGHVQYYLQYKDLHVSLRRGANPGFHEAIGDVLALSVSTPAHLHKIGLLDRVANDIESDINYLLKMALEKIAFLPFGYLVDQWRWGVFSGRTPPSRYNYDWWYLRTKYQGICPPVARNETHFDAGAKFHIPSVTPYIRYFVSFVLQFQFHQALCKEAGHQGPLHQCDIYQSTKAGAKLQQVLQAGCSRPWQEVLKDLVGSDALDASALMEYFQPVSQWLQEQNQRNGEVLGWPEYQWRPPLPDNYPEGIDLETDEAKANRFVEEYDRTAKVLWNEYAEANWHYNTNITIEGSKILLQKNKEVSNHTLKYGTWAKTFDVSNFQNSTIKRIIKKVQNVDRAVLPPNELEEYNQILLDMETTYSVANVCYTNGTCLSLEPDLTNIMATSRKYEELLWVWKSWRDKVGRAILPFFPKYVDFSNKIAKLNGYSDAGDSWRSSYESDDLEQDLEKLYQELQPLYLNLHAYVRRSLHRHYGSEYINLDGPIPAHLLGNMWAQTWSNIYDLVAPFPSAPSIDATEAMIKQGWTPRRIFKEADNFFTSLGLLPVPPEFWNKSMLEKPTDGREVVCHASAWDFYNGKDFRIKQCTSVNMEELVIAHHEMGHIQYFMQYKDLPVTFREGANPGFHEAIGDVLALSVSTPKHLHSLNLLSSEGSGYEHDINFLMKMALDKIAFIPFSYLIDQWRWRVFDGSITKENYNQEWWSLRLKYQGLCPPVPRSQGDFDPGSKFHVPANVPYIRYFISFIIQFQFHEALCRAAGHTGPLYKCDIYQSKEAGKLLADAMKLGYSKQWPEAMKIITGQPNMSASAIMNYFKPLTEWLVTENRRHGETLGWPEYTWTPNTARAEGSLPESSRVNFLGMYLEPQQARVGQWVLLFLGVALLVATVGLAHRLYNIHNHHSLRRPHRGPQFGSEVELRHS

[5] = biological target: Neprilysin (Homo sapiens) (UniProt P08473)

Sequence of Neprilysin (Homo sapiens) (P08473 whole entry): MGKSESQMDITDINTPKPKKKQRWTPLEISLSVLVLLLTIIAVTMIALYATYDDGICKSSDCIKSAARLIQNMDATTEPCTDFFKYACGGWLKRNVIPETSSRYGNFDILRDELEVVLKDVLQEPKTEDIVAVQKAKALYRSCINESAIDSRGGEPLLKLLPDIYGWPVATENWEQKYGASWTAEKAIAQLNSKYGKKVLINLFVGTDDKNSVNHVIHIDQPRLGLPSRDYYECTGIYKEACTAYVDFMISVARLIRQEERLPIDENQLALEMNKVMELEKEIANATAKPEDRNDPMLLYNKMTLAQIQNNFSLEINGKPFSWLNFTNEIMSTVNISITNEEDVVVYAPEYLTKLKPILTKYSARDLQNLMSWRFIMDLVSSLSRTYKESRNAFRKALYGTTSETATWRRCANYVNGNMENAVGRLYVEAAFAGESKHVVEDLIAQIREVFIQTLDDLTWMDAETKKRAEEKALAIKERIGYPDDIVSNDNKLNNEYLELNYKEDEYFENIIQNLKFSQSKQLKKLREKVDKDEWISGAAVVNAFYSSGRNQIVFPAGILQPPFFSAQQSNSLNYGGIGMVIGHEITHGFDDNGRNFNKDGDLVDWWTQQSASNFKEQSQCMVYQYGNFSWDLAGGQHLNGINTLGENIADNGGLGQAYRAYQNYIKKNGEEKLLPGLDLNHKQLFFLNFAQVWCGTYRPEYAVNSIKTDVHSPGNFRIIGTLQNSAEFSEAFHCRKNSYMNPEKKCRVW
Sequence of Angiotensin-converting enzyme (Homo sapiens) (P12821 whole entry): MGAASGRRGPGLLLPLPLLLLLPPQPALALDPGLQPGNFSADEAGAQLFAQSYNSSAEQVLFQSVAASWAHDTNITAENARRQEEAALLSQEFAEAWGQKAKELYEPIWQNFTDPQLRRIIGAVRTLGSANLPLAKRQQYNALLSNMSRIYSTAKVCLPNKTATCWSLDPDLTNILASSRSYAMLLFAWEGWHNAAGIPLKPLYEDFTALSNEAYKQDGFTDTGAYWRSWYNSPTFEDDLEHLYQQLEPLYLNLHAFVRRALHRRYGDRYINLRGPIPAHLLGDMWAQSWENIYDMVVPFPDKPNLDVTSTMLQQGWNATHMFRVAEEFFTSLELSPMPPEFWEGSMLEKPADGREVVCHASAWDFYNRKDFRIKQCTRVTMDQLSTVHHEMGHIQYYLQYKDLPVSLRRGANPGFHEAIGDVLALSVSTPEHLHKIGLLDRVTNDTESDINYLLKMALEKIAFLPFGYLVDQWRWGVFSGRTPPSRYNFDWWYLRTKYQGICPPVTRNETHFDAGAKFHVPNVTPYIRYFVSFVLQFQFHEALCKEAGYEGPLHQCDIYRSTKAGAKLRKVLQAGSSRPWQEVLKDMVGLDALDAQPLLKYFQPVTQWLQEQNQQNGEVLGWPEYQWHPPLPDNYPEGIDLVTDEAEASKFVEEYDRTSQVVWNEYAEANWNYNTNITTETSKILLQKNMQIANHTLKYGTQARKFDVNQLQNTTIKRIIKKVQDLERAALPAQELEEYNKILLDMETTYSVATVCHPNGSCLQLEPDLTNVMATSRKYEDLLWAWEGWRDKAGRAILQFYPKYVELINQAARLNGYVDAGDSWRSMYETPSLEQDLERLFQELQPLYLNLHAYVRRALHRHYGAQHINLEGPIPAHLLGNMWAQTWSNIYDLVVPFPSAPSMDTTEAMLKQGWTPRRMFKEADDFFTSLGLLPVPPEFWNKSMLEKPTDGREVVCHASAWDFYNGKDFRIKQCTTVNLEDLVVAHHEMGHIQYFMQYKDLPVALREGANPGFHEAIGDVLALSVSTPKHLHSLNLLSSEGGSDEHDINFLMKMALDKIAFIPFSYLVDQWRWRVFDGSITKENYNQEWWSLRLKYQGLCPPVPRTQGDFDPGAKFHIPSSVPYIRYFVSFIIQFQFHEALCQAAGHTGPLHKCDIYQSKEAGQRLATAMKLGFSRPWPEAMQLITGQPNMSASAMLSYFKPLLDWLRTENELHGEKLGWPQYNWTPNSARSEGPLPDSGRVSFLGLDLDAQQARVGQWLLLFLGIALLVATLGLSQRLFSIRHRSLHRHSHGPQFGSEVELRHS

K cat/Kinact [1]	kinact [2]	K cat/Kinact [3]	kinact [4]	kinact [5]	Compound
8300	0.022 min⁻¹	4700	0.08 min⁻¹		N#CCC(=O)NC(Cc1ccccc1)C(=O)NC(Cc1ccccc1)C(=O)O (stereo unspecified)
		1340		0.071 min⁻¹	N#CCC(=O)CC(Cc1ccccc1)C(=O)NC(Cc1ccccc1)C(=O)O (stereo unspecified)
